Measurements published in ChEMBL document CHEMBL1149612, “Synthesis and antiproliferative activity of clausine E, mukonine, and koenoline bioisosteres” (Bioorg Med Chem, 2007).

Tests used:
[1] = system: SW480; experiment: Antiproliferative activity against human SW480 cells after 72 hrs; format: functional, cell-based; details: SW480, 72 h
How it was run: (§1)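 Asynchronously growing cells seeded at 5 × 10^3 cells/well and held 24 h in medium, then exposed to drug for 72 h; MTT reagent (5 mg/mL stock) added. Growth taken as absorbance of treated wells as percent of untreated controls. IC50 is the dose giving 50% growth inhibition versus untreated cells. Five separate experiments, each in triplicate; mean ± SD.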

[2] = system: SW48; experiment: Antiproliferative activity against human SW48 cells after 72 hrs; format: functional, cell-based; details: SW48, 72 h; how it was run: as §1
[3] = system: HCT-116; experiment: Antiproliferative activity against human HCT116 cells after 72 hrs; format: functional, cell-based; details: HCT-116, 72 h; how it was run: as §1
[4] = system: MCF7; experiment: Antiproliferative activity against human MCF7 cells after 72 hrs; format: functional, cell-based; details: MCF7, 72 h; how it was run: as §1
[5] = system: HCT-116; experiment: Cell cycle arrest in HCT116 cells by accumulation at G2/M phase at 100 uM after 72 hrs; format: functional, Homo sapiens
How it was run: (§2)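 Colorectal cells given 100 µM compound for 72 h. Afterwards 10^6 cells/mL were resuspended in propidium iodide solution and held overnight at 4 °C, then run on flow cytometry. Doublets and aggregates were gated out on FL2-area/FL2-width before calculating the percentage of cells in G1, S and G2/M phases.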

[6] = system: SW48; experiment: Cell cycle arrest in SW48 cells by accumulation at G2/M phase at 100 uM after 72 hrs; format: functional, Homo sapiens; how it was run: as §2
[7] = Antiproliferative activity against human Mes-sa cells after 72 hrs; format: functional, cell-based
How it was run: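 Cells seeded at 5 × 10^3 cells/well and allowed 24 h in medium before compound addition. Exposure lasted 72 h, followed by MTT read-out. Growth was expressed as absorbance relative to untreated controls, and IC50 was taken as the dose giving 50% growth inhibition. Five separate experiments were run, each in triplicate, reported as mean ± SD.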

[8] = system: SW480; experiment: Cell cycle arrest in SW480 cells by accumulation at S phase at 100 uM after 72 hrs; format: functional, Homo sapiens; how it was run: as §2
[9] = system: HCT-116; experiment: Cell cycle arrest in HCT116 cells by accumulation at S phase at 100 uM after 72 hrs; format: functional, Homo sapiens; how it was run: as §2
[10] = system: HCT-116; experiment: Cell cycle arrest in HCT116 cells by accumulation at G1 phase at 100 uM after 72 hrs; format: functional, Homo sapiens; how it was run: as §2
[11] = system: SW48; experiment: Cell cycle arrest in SW48 cells by accumulation at S phase at 100 uM after 72 hrs; format: functional, Homo sapiens; how it was run: as §2
[12] = system: SW480; experiment: Cell cycle arrest in SW480 cells by accumulation at G2/M phase at 100 uM after 72 hrs; format: functional, Homo sapiens; how it was run: as §2
[13] = system: SW480; experiment: Cell cycle arrest in SW480 cells by accumulation at G1 phase at 100 uM after 72 hrs; format: functional, Homo sapiens; how it was run: as §2
[14] = system: SW48; experiment: Cell cycle arrest in SW48 cells by accumulation at G1 phase at 100 uM after 72 hrs; format: functional, Homo sapiens; how it was run: as §2

Row | Structure (SMILES) | IC50 [1] | IC50 [2] | IC50 [3] | IC50 [4] | Activity [5] | Activity [6] | IC50 [7] | Activity [8] | Activity [9] | Activity [10] | Activity [11] | Activity [12] | Activity [13] | Activity [14]
1 | O=c1[nH]cc(F)c(=O)[nH]1 [FLUOROURACIL] | 3.5 µM | 5.3 µM | 2.8 µM | 0.3 µM |  |  |  |  |  |  |  |  |  | 
2 | COC(=O)c1cc(O)c2[nH]c3ncccc3c2c1 | 8.8 µM | 9 µM | 7.1 µM | 11 µM | 14.3% | 18.7% | 16 µM | 26.5% | 29.1% | 56.6% | 18.9% | 14.7% | 58.7% | 62.4%
3 | COC(=O)c1cc(OC)c2[nH]c3ccccc3c2c1 [MUKONINE] | 72 µM | 62 µM | 43 µM | 30 µM | 11.7% | 9% | 80 µM | 33.8% | 17.4% | 70.8% | 14.1% | 10.3% | 55.8% | 76.7%
4 | COC(=O)c1cc(OC)c2[nH]c3ncccc3c2c1 | 4.7 µM | 5.6 µM | 8.6 µM | 4.4 µM | 16.4% | 18.1% | 144 µM | 27.3% | 31% | 52.6% | 23% | 11.9% | 60.7% | 59%
5 | COc1cc(CO)cc2c1[nH]c1ncccc12 | 63.1 µM | 21.1 µM | 36.6 µM | 58 µM | 29.3% | 32.4% | 65 µM | 33% | 17.4% | 53.3% | 9.7% | 14.7% | 52.3% | 57.4%
6 | COC(=O)c1cc(O)c2[nH]c3ccccc3c2c1 [CLAUSINE E] | 4.8 µM | 21 µM | 1.9 µM | 0.6 µM | 28% | 21.9% | 35 µM | 17.5% | 12.1% | 60% | 12.5% | 25.7% | 59.9% | 65.6%
